Experimental data from ChEMBL document CHEMBL5120825, “The azulene scaffold from a medicinal chemist's perspective: Physicochemical and in vitro parameters relevant for drug discovery” (Eur J Med Chem, 2022).
Converted amounts (≈) assume the structure as drawn.

Columns and labels:
[1] = Aqueous solubility of the compound at pH 6.8 incubated for 24 hrs under shaking condition by LC-UV analysis; type: physicochemical; conditions: aqueous medium
Summary of the method: (§1)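 The highest concentration tested was 250 μM, so results are capped at that level. Values are reported in µg/ml.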

[2] = Aqueous solubility of the compound at pH 2.2 incubated for 24 hrs under shaking condition by LC-UV analysis; type: physicochemical; conditions: aqueous medium; summary of the method: as §1
[3] = Lipophilicity, logP of the compound; type: physicochemical; conditions: octanol/water
[4] = Metabolic stability in human liver microsomes assessed as hepatic blood flow at 1 uM preincubated with compound followed by NADPH addition by LC-MS/MS analysis; type: ADME, Microsome; conditions: read-out: QH
[5] = Octanol-water partition coefficient, logD of the compound at pH 11 by HPLC analysis; type: physicochemical
[6] = Permeability of the compound at pH 7.4 by PAMPA assay; type: ADME; conditions: read-out: permeability
[7] = Aqueous solubility of the compound at pH 4.5 incubated for 24 hrs under shaking condition by LC-UV analysis; type: physicochemical; conditions: aqueous medium; summary of the method: as §1
[8] = Octanol-water partition coefficient, logD of the compound at pH 2 by HPLC analysis; type: physicochemical

Compound | solubility thermodynamic at 24 h [1] [µg/mL] | solubility thermodynamic at 24 h [2] [µg/mL] | logP ([3]; read-out: logP) | hepatic extraction ratio at 1 µM [4] | logD ([5]; read-out: logD) | Papp [6] [×10⁻⁶ cm/s] | solubility thermodynamic at 24 h [7] [µg/mL] | logD ([8]; read-out: logD) | logP [3] | logD [8] | logD [5]
O=C(NCc1cccnc1)c1ccc2[nH]cc(C(=O)c3ccccc3)c2c1 | < 1 | > 79 | 1.4 | 0.56 | 0.8 | 0.1 | 1 (≈ 2.81 µM) | 0.8 |  |  | 
COC(=O)c1ccc2ccn(C(=O)c3ccccc3)c2c1 | < 1 | < 1 | 4.3 |  | 4.3 | 0.5 | < 1 | 4.4 |  |  | 
Cn1cc(C(=O)c2ccccc2)c2cc(C(=O)NCc3cccnc3)ccc21 | < 1 | 81 (≈ 219 µM) | 2.1 | < 0.23 | 0.9 | 1.7 | 3 (≈ 8.12 µM) | 0.9 |  |  | 
O=C(Nc1cc2cccccc-2c1)c1cccnc1 | 2 (≈ 8.06 µM) | 43 (≈ 173 µM) | 2.4 | 0.71 | 1.3 | 4.8 | 3 (≈ 12.1 µM) | 1.3 |  |  | 
O=C(NCCc1cnc[nH]1)C1=CC2C(C(=O)c3ccccc3)=CN=C2C=C1 (stereo unspecified) | 66 (≈ 184 µM) | > 81 | 0.8 | < 0.23 | 0.8 | < 0.01 | 78 (≈ 218 µM) | 0.7 |  |  | 
NC(=O)C1CCN(C(=O)c2c[nH]c3ccccc23)CC1 |  |  |  | < 0.23 | -0.2 | < 0.01 |  |  | -0.2 | 0.3 | 
CN1CCN(C(=O)c2ccc3[nH]cc(C(=O)c4ccccc4)c3c2)CC1 | 69 (≈ 199 µM) | > 74 | 1.3 | < 0.23 | 1.3 | 0.2 |  | 0.5 |  |  | 
O=C(NCCO)c1ccc2[nH]cc(C(=O)c3ccccc3)c2c1 | 15 (≈ 48.6 µM) | 39 (≈ 126 µM) |  | 0.53 |  | 0.01 | 18 (≈ 58.4 µM) |  | 0.6 | 1.3 | 1.3
COC(=O)c1ccc2c(C(=O)c3ccccc3)c[nH]c2c1 | < 1 | < 1 |  |  | 2.7 | 1.5 | < 1 |  | 2.7 | 3.1 | 
O=C(NCCc1c[nH]c2ccccc12)c1ccc2[nH]cc(C(=O)c3ccccc3)c2c1 | 1 (≈ 2.45 µM) | < 1 |  | 0.84 | 2.8 | < 0.01 | < 1 |  | 2.8 | 3.3 | 
CN(C)C(=O)Cc1ccc2cc[nH]c2c1 | > 51 | > 51 |  | < 0.23 | 1 | 1.3 | > 51 |  | 1 | 1.4 | 
COC(=O)c1ccc2c(ccn2C(=O)c2ccccc2)c1 | < 1 | < 1 | 4.4 |  | 4.4 | 0.5 | < 1 | 4.5 |  |  | 
COC(=O)c1ccc2c(C(=O)c3ccccc3)cn(C(=O)c3ccccc3)c2c1 | < 1 | < 1 | 5.2 |  | 5.2 | 2.1 | < 1 | 5.2 |  |  | 
CN(C)C(=O)Cc1ccc2ccccc2c1 | 40 (≈ 188 µM) | 41 (≈ 192 µM) |  | 0.4 | 2.4 | 4.7 | 39 (≈ 183 µM) |  | 2.4 | 2.7 | 
Cn1cc(C(=O)N2CCC(C(N)=O)CC2)c2ccccc21 | > 64 | > 71 |  | < 0.23 | 0.4 | 0.2 | 44 (≈ 154 µM) |  | 0.4 | 1.1 | 
Cn1cc(C(=O)c2ccccc2)c2cc(C(=O)NCCO)ccc21 | 45 (≈ 140 µM) | 53 (≈ 164 µM) | 1.3 | < 0.23 | 1.6 | 0.5 | 66 (≈ 205 µM) | 1.6 |  |  | 
Cn1c(NC(=O)c2cccnc2)cc2ccccc21 |  | > 59 | 1.3 | 0.23 | -0.1 | 4.9 |  | -0.1 |  |  | 
